The molecules below were run against T1, Caspase-1 (Homo sapiens, UniProt P29466) (assay: Inhibition of human recombinant caspase 1).
T1 sequence (P29466 whole entry): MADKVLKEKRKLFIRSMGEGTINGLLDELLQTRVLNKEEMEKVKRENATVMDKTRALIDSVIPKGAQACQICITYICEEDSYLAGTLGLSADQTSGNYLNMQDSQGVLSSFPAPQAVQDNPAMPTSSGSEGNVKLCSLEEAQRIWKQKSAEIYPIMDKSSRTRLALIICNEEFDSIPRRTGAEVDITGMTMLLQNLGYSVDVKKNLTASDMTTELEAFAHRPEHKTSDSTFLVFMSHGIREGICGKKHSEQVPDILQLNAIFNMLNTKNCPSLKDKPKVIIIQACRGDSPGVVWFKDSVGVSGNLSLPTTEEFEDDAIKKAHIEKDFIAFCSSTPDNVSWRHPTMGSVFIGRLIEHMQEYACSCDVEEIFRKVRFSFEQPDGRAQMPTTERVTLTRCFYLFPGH
Outline: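 Recombinant human caspase-1 stored at -80 °C as aliquots and used at 1:20 dilution; enzyme preincubated with inhibitor (Ki determinations). Substrate Ac-Trp-Glu-His-Asp-AMC, 5 μM final. AMC release followed kinetically, excitation 380 nm, emission 460 nm.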

Row | SMILES | Ki | IC50
1 | CC(C)[C@H](NC(=O)c1ccc2ccccc2c1)C(=O)N[C@@H](C)C(=O)N[C@H](CNCc1ccc2c(c1)OCO2)CC(=O)O | 0.209 µM | –
2 | COc1ccccc1CNC[C@H](CC(=O)O)NC(=O)[C@H](C)NC(=O)[C@@H](NC(=O)c1ccc2ccccc2c1)C(C)C | 0.965 µM | –
3 | CC(C)[C@H](NC(=O)c1ccc2ccccc2c1)C(=O)N[C@@H](C)C(=O)N[C@H](CNC1CCCCC1)CC(=O)O | 0.945 µM | –
4 | CC(C)[C@H](NC(=O)c1ccc2ccccc2c1)C(=O)N[C@@H](C)C(=O)N[C@H](CNCc1ccccc1)CC(=O)O | 0.6 µM | –
5 | CC(C)[C@H](NC(=O)c1ccc2ccccc2c1)C(=O)N[C@@H](C)C(=O)N[C@H](C=O)CC(=O)O | – | 0.0002 µM
6 | CC(C)[C@H](NC(=O)c1ccc2ccccc2c1)C(=O)N[C@@H](C)C(=O)N[C@H](CNCc1ccccc1O)CC(=O)O | 0.047 µM | –
7 | CC(C)[C@H](NC(=O)c1ccc2ccccc2c1)C(=O)N[C@@H](C)C(=O)N[C@H](CNCc1ccc(O)cc1)CC(=O)O | 1.37 µM | –
8 | CC(C)[C@H](NC(=O)c1ccc2ccccc2c1)C(=O)N[C@@H](C)C(=O)N[C@H](CNCc1ccc(C(N)=O)cc1)CC(=O)O | 1.82 µM | –
9 | CC(C)[C@H](NC(=O)c1ccc2ccccc2c1)C(=O)N[C@@H](C)C(=O)N[C@@H](CC(=O)O)CN(C)Cc1ccccc1 | 1.89 µM | –
10 | CC(C)[C@H](NC(=O)c1ccc2ccccc2c1)C(=O)N[C@@H](C)C(=O)N[C@H](CCCc1ccccc1)CC(=O)O | > 50 µM | –
11 | CC(C)[C@H](NC(=O)c1ccc2ccccc2c1)C(=O)N[C@@H](C)C(=O)N[C@@H](CC(=O)O)CN(C)C1CCCCC1 | 0.128 µM | –
12 | CC(C)[C@H](NC(=O)c1ccc2ccccc2c1)C(=O)N[C@@H](C)C(=O)N[C@H](CNCc1ccccc1F)CC(=O)O | 1.2 µM | –

Each molecule was assayed against Caspase-8 (Homo sapiens, UniProt Q14790) (assay: Inhibition of caspase 8).
Caspase-8, sequence (Q14790 217-374 limits assumed): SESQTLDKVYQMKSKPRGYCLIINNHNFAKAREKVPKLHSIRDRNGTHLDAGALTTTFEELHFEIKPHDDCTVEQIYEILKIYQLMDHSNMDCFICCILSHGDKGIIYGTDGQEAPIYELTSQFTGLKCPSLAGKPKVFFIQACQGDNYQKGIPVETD
Caspase-8, sequence (Q14790 385-479 limits assumed): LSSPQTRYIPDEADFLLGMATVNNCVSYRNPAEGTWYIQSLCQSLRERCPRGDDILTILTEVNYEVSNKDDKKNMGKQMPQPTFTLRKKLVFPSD

Row | SMILES | IC50
13 | CC(C)[C@H](NC(=O)c1ccc2ccccc2c1)C(=O)N[C@@H](C)C(=O)N[C@H](CNCc1ccccc1O)CC(=O)O | 100 µM
